# Assay results from ChEMBL document CHEMBL4706641, “Novel Carboline Fungal Histone Deacetylase (HDAC) Inhibitors for Combinational Treatment of Azole-Resistant Candidiasis” (J Med Chem, 2021).
# The source made the active and inactive calls. No cut-off for these calls is given here.
# Legend:
# [1] = test system: Candida albicans; assay: Antifungal activity against Candida albicans 0304103 incubated for 48 hrs by microdilution assay; assay type: functional; conditions: Candida albicans, 0304103, read-out: MIC80
# How it was run: (§1)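 Checkerboard broth microdilution per CLSI M27-A3 (modified), clinical Candida isolates. Exponential cells in RPMI 1640 (MOPS-buffered) at 10³ cells/mL; fluconazole 0.25–64 μg/mL crossed with test compound 2–64 μg/mL (final). 48 h at 35 °C; OD630 read with background subtracted. MIC80 = 80% growth inhibition; FICI ≤0.5 synergy, >4 antagonism.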
# [2] = test system: Candida albicans; assay: microbe, parasite or virus in culture; assay type: functional, 0304103; conditions: Candida albicans, 0304103; time 48 hrs; read-out: MIC80
# [3] = test system: Candida albicans; assay: Synergistic antifungal activity against Candida albicans 0304103 assessed as potentiation of fluconazole antifungal activity by measuring FICI incubated for 48 hrs in presence of fluconazole by checkerboard microdilution assay; assay type: functional; how it was run: as §1
# [4] = test system: Nakaseomyces glabratus; assay: Synergistic antifungal activity against Candida glabrata assessed as potentiation of ITC antifungal activity by measuring ITC incubated for 48 hrs in presence of fluconazole by checkerboard microdilution assay; assay type: functional, organism-based
# [5] = test system: Candida tropicalis; assay: Synergistic antifungal activity against Candida tropicalis assessed as potentiation of VRC antifungal activity by measuring VRC incubated for 48 hrs in presence of fluconazole by checkerboard microdilution assay; assay type: functional, organism-based
# [6] = test system: Pichia kudriavzevii; assay: Synergistic antifungal activity against Candida krusei 10153 incubated for 48 hrs in presence of fluconazole by microdilution assay; assay type: functional; how it was run: as §1
# [7] = test system: Pichia kudriavzevii; assay: Synergistic antifungal activity against Candida krusei 10153 assessed as potentiation of fluconazole antifungal activity by measuring FICI incubated for 48 hrs in presence of fluconazole by checkerboard microdilution assay; assay type: functional
# How it was run: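 Checkerboard broth microdilution per CLSI M27-A3 (modified), clinical Candida isolates. 48 h at 35 °C; OD630 read with background subtracted. MIC80 = 80% growth inhibition; FICI ≤0.5 synergy, >4 antagonism.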
# [8] = test system: Candida albicans; assay: (§2) Antifungal activity against Candida albicans 0304103 infected in ICR mouse model of candidiasis assessed as reduction in kidney fungal burden at 10 mg/kg, ip dosed 24 hrs post infection and co-treated with 1 mg/kg, ip fluconazole and measured after 5 days; assay type: functional, organism-based; conditions: time 5.0 day
# [9] = test system: Candida albicans; assay: Inhibition of HDAC in Candida albicans supernatants using Boc-Lys(Ac)-AMC substrate incubated for 18 hrs by fluorescence based assay
# How it was run: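 Fungal whole-cell HDAC assay: C. albicans converted to protoplasts by snailase/mercaptoethanol (37 °C, 3 h), resuspended in PBS; compound 1–100 μM final, 35 °C 12 h, then Boc-Lys(Ac)-AMC 33 μM, 37 °C 6 h. Stopped with trypsin/Nonidet P-40 buffer, 37 °C 2 h; fluorescence Ex 360/Em 460 nm. Inhibition vs control after blank subtraction; three independent experiments.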
# [10] = target: Histone deacetylase 1 (Homo sapiens, UniProt Q13547); assay: Inhibition of human HDAC1 pre-incubated for 5 mins before substrate addition and measured after 30 mins by fluorescence based assay
# [11] = target: T1, Protein deacetylase HDAC6 (Homo sapiens, UniProt Q9UBN7); assay: Inhibition of human HDAC6 pre-incubated for 5 mins before substrate addition and measured after 30 mins by fluorescence based assay
# T1 sequence (Q9UBN7 whole entry): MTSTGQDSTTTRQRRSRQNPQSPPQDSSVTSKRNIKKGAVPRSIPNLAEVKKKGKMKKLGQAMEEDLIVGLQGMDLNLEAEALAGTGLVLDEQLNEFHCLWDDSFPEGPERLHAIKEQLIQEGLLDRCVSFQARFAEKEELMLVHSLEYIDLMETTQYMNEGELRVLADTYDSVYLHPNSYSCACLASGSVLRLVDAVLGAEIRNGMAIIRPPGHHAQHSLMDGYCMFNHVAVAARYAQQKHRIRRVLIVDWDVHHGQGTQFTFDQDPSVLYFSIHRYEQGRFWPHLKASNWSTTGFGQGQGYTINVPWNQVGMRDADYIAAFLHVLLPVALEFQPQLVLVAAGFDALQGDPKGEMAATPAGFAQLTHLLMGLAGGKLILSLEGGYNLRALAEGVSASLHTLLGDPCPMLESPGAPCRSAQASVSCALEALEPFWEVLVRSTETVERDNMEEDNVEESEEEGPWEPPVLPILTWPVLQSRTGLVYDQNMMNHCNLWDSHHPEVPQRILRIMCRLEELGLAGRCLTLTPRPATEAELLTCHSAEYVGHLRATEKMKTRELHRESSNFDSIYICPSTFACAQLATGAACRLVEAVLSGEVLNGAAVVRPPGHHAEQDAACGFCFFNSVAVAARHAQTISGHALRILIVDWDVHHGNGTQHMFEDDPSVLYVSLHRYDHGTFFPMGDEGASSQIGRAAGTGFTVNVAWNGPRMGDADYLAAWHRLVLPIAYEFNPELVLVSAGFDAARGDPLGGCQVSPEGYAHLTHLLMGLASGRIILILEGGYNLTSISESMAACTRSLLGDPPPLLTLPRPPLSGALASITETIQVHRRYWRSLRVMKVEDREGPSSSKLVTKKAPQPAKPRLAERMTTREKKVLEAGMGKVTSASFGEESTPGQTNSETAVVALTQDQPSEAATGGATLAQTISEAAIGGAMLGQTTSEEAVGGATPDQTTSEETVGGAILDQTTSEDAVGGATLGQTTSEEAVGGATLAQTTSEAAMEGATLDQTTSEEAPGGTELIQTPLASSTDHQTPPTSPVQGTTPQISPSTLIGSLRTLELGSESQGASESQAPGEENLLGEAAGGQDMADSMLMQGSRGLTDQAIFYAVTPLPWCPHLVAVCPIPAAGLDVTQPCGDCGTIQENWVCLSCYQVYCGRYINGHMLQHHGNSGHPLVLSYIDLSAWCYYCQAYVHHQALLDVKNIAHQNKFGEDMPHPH
# [12] = Toxicity in HUVEC; assay type: cell-based; conditions: human, HUVEC cells
# [13] = test system: Candida albicans; assay: Inhibition of pre-formed biofilms in Candida albicans 0304103 at 64 ug/ml incubated for 24 hrs in presence of fluconazole by XTT reduction assay; assay type: functional; conditions: dose 64.0 µg/ml
# How it was run: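 Mature biofilms grown 24 h at 37 °C from C. albicans 0304103 (1.0 × 10⁶ CFU/mL in RPMI 1640), then treated with drugs alone or combined as in the formation assay; viability by XTT reduction at OD490. Three independent experiments; t-test versus control.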
# [14] = test system: Candida albicans; assay: as §2, with “in” for “in kidney”, “invasion by measuring clusters of fungal infiltration in renal pelvis/medulla” for “burden”, “days by H and E staining based microscopical analysis” for “days”; assay type: functional, organism-based; conditions: time 5.0 day
# How it was run: (§3)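 Two ICR mice per group, infected and treated as in the kidney burden model (IV 5 × 10⁵ C. albicans 0304103; IP compound 10 mg/kg, fluconazole 1 mg/kg, or combination, 5 days). Kidneys fixed in 4% paraformaldehyde, paraffin-embedded, 4 μm sections, H&E stained, examined at 40× and 200×.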
# [15] = test system: Candida albicans; assay: Antifungal activity against Candida albicans 0304103 infected in ICR mouse model of candidiasis assessed as reduction in morphological changes of budded-to-hyphal transition at 10 mg/kg, ip dosed 24 hrs post infection and measured after 5 days by H and E staining based microscopical analysis; assay type: functional, organism-based; conditions: time 5.0 day; how it was run: as §3
# Sequence of Histone deacetylase 1 (Q13547 whole entry): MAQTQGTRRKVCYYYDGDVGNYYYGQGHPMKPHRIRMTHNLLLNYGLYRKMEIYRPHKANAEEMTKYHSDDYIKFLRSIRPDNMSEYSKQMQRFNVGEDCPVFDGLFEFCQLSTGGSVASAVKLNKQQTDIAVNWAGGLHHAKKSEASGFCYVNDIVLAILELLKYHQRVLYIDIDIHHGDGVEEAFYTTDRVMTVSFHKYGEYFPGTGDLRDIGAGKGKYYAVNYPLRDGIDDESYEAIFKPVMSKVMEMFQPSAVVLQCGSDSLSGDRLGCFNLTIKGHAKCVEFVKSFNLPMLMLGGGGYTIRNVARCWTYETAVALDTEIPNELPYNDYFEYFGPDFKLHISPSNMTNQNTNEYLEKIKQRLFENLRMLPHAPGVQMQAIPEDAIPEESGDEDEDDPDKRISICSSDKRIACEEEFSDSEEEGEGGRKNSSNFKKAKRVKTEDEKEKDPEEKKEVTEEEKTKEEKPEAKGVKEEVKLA
smiles,measurement,setting,value
O=C(Cc1ccc(OCCCn2c3c(c4cccc(Cl)c42)CCNC3)cc1)NO,MIC80,[1],> 64 µg/mL
same,MIC80,[2],0.25 µg/mL
same,fractional inhibitory concentration index (FICI),[3],0.035
same,Activity,[4],Active
same,Activity,[5],Active
same,MIC80,[6],8 µg/mL
same,fractional inhibitory concentration index (FICI),[7],0.25
same,Activity,[8],Active
same,inhibition,[9],Active
same,IC50,[10],2.23 µM
same,IC50,[11],0.459 µM
same,IC50,[12],9.64 µM
same,inhibition,[13],Active
same,Activity,[14],Active
same,Activity,[15],inactive
